Values joined by “and” are separate entries in the source; they are usually repeats but may differ in a detail not shown here. Equal values may be shown once. “Also recorded” adds a separate entry of the source. Read-outs that look alike come from different tables or passages of the source. Blank lines part the entries; values can stand above or below the compound they belong to.
Assays:
[1] = pK and percent protonation of tertiary amines; type: physicochemical; conditions: calculated from pK 9.2
murine sperm = conditions: cited from earlier work
human sperm = conditions: cited from earlier work
mouse Slo1 K+ channels [2] = molecular target: T1, mouse Slo1 K+ channels (Mus musculus, UniProt Q08460); test: Block of Slo1 currents, blocker applied cytosolically to inside-out patches; type: cell-based; conditions: for zδ / zc / zo / zo (zδ) / Kd: 300 μM Ca2+; for zc / zo / zo (zδ) / Kd: pH 8.5
T1 sequence (Q08460 66-1209 limits assumed): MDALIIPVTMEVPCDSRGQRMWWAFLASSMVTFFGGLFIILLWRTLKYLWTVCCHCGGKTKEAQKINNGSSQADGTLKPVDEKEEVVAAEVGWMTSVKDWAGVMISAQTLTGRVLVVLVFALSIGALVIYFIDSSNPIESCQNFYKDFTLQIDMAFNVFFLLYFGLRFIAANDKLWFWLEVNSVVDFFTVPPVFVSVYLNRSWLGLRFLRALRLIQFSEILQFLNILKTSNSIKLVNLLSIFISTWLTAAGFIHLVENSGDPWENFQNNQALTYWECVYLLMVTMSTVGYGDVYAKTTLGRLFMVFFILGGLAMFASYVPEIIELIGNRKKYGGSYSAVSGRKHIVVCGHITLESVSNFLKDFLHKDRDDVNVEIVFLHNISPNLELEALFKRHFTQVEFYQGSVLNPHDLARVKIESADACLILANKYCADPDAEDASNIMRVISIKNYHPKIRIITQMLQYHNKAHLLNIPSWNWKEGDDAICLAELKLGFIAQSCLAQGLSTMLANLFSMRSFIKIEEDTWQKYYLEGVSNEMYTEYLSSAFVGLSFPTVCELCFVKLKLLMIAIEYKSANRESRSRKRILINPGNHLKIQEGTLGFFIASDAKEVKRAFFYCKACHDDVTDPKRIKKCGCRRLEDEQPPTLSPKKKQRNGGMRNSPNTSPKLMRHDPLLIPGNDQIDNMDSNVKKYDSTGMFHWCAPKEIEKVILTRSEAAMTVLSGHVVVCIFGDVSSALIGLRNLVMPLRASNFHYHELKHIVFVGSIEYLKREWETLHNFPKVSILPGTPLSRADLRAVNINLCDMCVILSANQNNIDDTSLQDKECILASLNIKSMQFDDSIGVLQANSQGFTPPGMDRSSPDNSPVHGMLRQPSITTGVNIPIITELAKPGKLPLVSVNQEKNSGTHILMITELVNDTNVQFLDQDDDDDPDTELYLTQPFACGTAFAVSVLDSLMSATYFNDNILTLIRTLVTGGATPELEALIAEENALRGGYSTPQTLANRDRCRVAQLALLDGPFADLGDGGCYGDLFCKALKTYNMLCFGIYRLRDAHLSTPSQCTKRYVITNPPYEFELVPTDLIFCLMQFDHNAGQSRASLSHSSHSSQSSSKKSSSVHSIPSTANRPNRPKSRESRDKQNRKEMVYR

mouse Slo1 K+ channels [3] = molecular target: T1, mouse Slo1 K+ channels; test: Block of Slo1 currents, blocker applied extracellularly to outside-out patches; type: cell-based
[4] = system: MC13 (Slo1(1-181):Slo3(171-1121)); test: Block of MC13; type: cell-based, mouse; conditions: at 0 mV
[5] = molecular target: T2, MC13 (Slo1(1-181):Slo3(171-1121)) (Mus musculus, UniProt O54982); test: Block of MC13; type: cell-based; conditions: for effect of extracellular 4-AP on MC13/Slo3 currents: 4-AP up to 100 mM at pH 7.0, pipette pH 8.5
T2 sequence (Q08460 66-246 partner, one chain of several): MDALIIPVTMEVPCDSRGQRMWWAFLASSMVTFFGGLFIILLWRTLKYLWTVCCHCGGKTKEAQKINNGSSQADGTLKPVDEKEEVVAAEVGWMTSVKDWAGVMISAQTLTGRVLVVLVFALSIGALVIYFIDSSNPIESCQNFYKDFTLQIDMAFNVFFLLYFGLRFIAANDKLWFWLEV

[6] = molecular target: T2, MC13 (Slo1(1-181):Slo3(171-1121)); type: cell-based; conditions: pH 8.5
mouse Slo3 K+ channels [7] = molecular target: T3, mouse Slo3 K+ channels (Mus musculus, UniProt O54982); type: cell-based
T3 sequence (O54982 1-1121): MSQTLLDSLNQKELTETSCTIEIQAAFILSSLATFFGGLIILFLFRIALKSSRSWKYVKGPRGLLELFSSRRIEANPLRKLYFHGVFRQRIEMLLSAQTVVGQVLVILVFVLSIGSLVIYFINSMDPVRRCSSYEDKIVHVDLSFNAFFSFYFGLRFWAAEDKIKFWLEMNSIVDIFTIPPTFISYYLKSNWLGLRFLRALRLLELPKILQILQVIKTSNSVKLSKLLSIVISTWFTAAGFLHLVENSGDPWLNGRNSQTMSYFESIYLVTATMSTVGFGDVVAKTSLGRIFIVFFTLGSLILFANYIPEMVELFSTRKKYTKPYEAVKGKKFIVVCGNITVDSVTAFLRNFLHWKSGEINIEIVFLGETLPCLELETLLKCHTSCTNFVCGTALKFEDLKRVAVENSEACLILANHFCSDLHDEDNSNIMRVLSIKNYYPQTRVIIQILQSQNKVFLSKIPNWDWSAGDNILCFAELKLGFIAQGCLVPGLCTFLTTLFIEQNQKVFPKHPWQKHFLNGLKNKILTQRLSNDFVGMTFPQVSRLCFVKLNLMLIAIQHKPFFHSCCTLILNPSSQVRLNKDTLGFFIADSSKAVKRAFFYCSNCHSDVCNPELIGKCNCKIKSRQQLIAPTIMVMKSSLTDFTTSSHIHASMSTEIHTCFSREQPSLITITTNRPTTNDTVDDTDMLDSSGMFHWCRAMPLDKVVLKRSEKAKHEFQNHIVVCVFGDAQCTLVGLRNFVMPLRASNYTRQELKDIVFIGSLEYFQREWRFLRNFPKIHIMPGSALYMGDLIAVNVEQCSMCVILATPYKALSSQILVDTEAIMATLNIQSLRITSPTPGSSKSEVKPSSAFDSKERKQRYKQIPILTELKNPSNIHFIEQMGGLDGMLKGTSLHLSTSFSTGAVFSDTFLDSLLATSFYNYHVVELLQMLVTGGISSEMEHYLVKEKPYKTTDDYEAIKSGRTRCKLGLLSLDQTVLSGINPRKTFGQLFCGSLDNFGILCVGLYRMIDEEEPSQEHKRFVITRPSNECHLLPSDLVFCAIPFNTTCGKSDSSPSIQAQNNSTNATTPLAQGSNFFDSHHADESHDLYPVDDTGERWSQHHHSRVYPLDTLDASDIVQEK

Slo1-Y294V = Slo1-Y294V (Mus musculus, UniProt Q08460, Y359V); test: Block of Slo1-Y294V currents by extracellular CTX or TEA; type: cell-based; conditions: TEA up to 10 mM
Chain of Slo1-Y294V (Q08460 66-1209 Y359V limits assumed): as the sequence (Q08460 66-1209 limits assumed) above, with Y294V counted along it
How it was run: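 Excised outside-out patches at room temperature (~22–25°C), with blocker applied to the extracellular face by a multi-barrel local perfusion system, one barrel flowing at a time. The extracellular solution was (mM) 140 K-methanesulfonate, 20 KOH, 10 HEPES, 2 MgCl2, pH 7.0. The pipette (cytosolic) solution was 140 K-methanesulfonate, 20 KOH, 10 HEPES, with 10 μM Ca2+ for CTX tests.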

sperm = conditions: TEA at 2.5–10 mM; cited from earlier work
BK single channels [8] = conditions: symmetrical K+ solutions, cited from earlier work
BK single channels [9] = conditions: symmetrical K+ solutions, cited from earlier work; remark: listed apart in the source
mouse Slo3 K+ channels [10] = molecular target: T4, mouse Slo3 K+ channels (Mus musculus, UniProt O54982); test: Block of Slo3 currents by extracellular blockers; type: cell-based
T4 sequence (O54982 171-1121 limits assumed): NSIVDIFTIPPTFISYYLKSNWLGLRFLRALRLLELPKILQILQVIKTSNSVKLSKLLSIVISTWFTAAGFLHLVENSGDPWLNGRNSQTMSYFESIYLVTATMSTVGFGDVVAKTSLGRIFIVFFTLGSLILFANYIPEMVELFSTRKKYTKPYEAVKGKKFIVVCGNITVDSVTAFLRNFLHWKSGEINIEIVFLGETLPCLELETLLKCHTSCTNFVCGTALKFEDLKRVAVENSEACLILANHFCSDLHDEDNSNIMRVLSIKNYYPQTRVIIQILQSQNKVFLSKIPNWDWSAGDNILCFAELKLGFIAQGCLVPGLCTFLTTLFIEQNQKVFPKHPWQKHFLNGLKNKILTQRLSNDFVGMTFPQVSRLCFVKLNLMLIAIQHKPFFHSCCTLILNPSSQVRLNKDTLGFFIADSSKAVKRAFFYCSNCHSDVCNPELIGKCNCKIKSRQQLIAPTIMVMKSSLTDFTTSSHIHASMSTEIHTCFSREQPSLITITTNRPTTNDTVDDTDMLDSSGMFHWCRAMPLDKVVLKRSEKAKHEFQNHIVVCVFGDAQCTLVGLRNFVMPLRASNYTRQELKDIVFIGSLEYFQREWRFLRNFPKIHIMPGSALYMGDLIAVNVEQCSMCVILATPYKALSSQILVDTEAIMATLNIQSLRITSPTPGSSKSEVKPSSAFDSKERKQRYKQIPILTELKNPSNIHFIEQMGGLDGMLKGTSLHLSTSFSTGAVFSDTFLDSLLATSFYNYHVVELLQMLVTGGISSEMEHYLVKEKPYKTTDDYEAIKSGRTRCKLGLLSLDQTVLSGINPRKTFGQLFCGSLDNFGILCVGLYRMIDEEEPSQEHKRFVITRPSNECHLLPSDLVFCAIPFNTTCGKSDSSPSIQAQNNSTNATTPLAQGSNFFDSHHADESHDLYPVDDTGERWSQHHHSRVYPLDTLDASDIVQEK

Slo1/BK-type channels = conditions: read-out: extracellular TEA concentration for blockade (half block); cited from earlier work
[11] = cytosolic 4-AP, fit OB-CB (2') 4 params
[12] = cytosolic 4-AP, fit OB-CB (2a) 2 params
[13] = cytosolic TEA, fit OB-CB (2') 4 params
[14] = cytosolic TEA, fit OB-CB (2a) 2 params
[15] = read-out: Kb, block by cytosolic TEA
[16] = cytosolic TEA, 0 Ca2+, fit OB-CB (2a) 2 params

SMILES: Nc1ccncc1 [4-AP, 4-aminopyridine]
percent protonated ([1]; 4-AP at pH 7.0): 99.4% | percent protonated ([1]; 4-AP at pH 8.5): 83.4% | concentration disrupting volume regulation (murine sperm): 1 to 4 mM | concentration disrupting volume regulation (human sperm): 1 to 4 mM | zδ (mouse Slo1 K+ channels [2]; cytosolic 4-AP at pH 7.0, Scheme 1a (Fig. 7C)): 0.17 ± 0.01 e and 0.18 ± 0.02 e | zδ (mouse Slo1 K+ channels [2]; cytosolic 4-AP at pH 8.5, Scheme 1a (Fig. 7D)): 0.05 ± 0.06 e | zδ (mouse Slo1 K+ channels [2]; cytosolic 4-AP at pH 8.5, state-independent Scheme 2a (Fig. 7D)): 0.11 ± 0.03 e | zc (mouse Slo1 K+ channels [2]; [11]): 0.33 ± 0.32 e | zo (mouse Slo1 K+ channels [2]; [11]): 0.12 ± 0.03 e | zc (mouse Slo1 K+ channels [2]; [12]): 0.10 ± 0.02 e | zo (zδ) (mouse Slo1 K+ channels [2]; cytosolic 4-AP, state-independent OB-CB (2a) 2 params): 0.10 ± 0.02e e | z(p) (mouse Slo1 K+ channels [2]; cytosolic 4-AP, pH 7.0 and 8.5 fit simultaneously with two-site Scheme 3): 0.19 ± 0.02 e | zo (mouse Slo1 K+ channels [3]; extracellular 4-AP, 300 μM Ca2+, pH 8.5, fit OB-CB (2a) 2 params): 0.48 ± 0.04 e | difference in affinity of Slo1 and Slo3 channels for extracellular 4-AP [4]: at least 20 fold | effect of extracellular 4-AP on MC13/Slo3 currents [5]: relatively insensitive; also recorded: little effect; also recorded: essentially no blocking effect | effect of extracellular 4-AP on MC13/Slo3 currents ([5]; listed as 4-APo): without effect | zc ([6]; cytosolic 4-AP, fit OB-CB (2') 4 params (zo fixed 0)): 0.26 + 1.05 e | zo [6, 12]: 0.17 ± 0.02 e | zo (zδ) ([6]; cytosolic 4-AP, open channel block OB (1a) 2 params): 0.02 ± 0.03 e | zo (mouse Slo3 K+ channels [7]; cytosolic 4-AP, pH 8.5, fit OB-CB (2a) 2 params): 0.16 ± 0.01 e | Slo3 more sensitive than Slo1 to cytosolic 4-AP (mouse Slo3 K+ channels [7]; open channel block): 10–15 fold

effect of extracellular TEA on Slo1-Y294V (Slo1-Y294V): lack of effect | zc (mouse Slo1 K+ channels [2]; [13]): 0.57 ± 0.32 e | zo (mouse Slo1 K+ channels [2]; [13]): 0.16 ± 0.20 e | zc (mouse Slo1 K+ channels [2]; [14]): 0.22 ± 0.02 e | zo (mouse Slo1 K+ channels [2]; [14]): 0.22 ± 0.02 e | zo (zδ) (mouse Slo1 K+ channels [2]; cytosolic TEA, open channel block OB (1a) 2 params): 0.15 ± 0.02 e | Kd (mouse Slo1 K+ channels [2]; read-out: Kbc, cytosolic TEA, fit OB-CB (2') 4 params): 61400 ± 34800 µM | Kd (mouse Slo1 K+ channels [2]; read-out: Kbc, cytosolic TEA, fit OB-CB (2a) 2 params): 73500 ± 4500 µM | Kd (mouse Slo1 K+ channels [2]; read-out: Kbo, cytosolic TEA, fit OB-CB (2') 4 params): 78600 ± 22600 µM | Kd (mouse Slo1 K+ channels [2]; read-out: Kbo, cytosolic TEA, fit OB-CB (2a) 2 params): 73500 ± 4500 µM | block of Slo3 (mouse Slo3 K+ channels [10]): resistant to block | block of Slo1 current (mouse Slo1 K+ channels [3]; 250 μM extracellular TEA, at 0 mV): about 50% | zo (mouse Slo1 K+ channels [3]; extracellular TEA, 300 μM Ca2+, pH 8.5, fit OB-CB (2') 4 params (zc fixed 0)): 0.23 ± 0.04 e | zc (voltage-dependence of closed state block) (mouse Slo1 K+ channels [3]; extracellular TEA, 300 μM Ca2+, pH 8.5, fit OB-CB (2a) 2 params): 0.23 ± 0.02 e | zo (voltage-dependence of open state block) (mouse Slo1 K+ channels [3]; extracellular TEA, pipette 300 μM Ca2+, pH 8.5, fit OB (1a) 2 params): 0.34 ± 0.02 e | Kd (mouse Slo1 K+ channels [3]; read-out: Kbc (affinity of blocker to closed state), extracellular TEA, 300 μM Ca2+, pH 8.5, fit OB-CB (2a) 2 params): 174 ± 8 µM | Kd (mouse Slo1 K+ channels [3]; read-out: Kbo (affinity of blocker to open state), extracellular TEA, pipette 300 μM Ca2+, pH 8.5, fit OB (1a) 2 params): 132 ± 6.9 µM | zc ([6]; cytosolic TEA, 0 Ca2+, fit OB-CB (2') 4 params (zo fixed 0)): 0.06 ± 0.20 e | zc [6, 16]: 0.05 ± 0.02 e | zo (z) [6, 16]: 0.05 ± 0.02 e | Kd ([6]; read-out: Kbc, cytosolic TEA, 0 Ca2+, fit OB-CB (2') zo = zc = 0 e): 2360 ± 420 µM | Kd ([6]; read-out: Kbc, cytosolic TEA, 0 Ca2+, fit OB-CB (2a) 2 params): 2010 ± 290 µM | Kb ([6]; read-out: Kbo (Kb), cytosolic TEA, 0 Ca2+, fit OB-CB (2a) 2 params): 2010 ± 290 µM | Kd ([6]; read-out: Kbo, cytosolic TEA, 0 Ca2+, fit OB (1a) zo = 0 e): 330 ± 10 µM | Kd ([6]; read-out: Kbo, cytosolic TEA, 0 Ca2+, fit OB-CB (2') zo = zc = 0 e): 560 ± 60 µM
SMILES: CC[N+](CC)(CC)CC [TEA, tetraethylammonium]
effects on sperm function (sperm): not produced | Kb (BK single channels [8]; [15]): 34700 µM | zδ (BK single channels [8]): 0.27 e | Kb (BK single channels [9]; [15]): 60000 µM | zδ (BK single channels [9]): 0.26 e | effect of extracellular TEA on MC13 ([5]; TEA up to 10 mM): only minor effects; also recorded: minimal effect | IC50 (Slo1/BK-type channels): 200 to 300 µM

From paper PMC3723589 (Channels, 2010)
